Assay results: ChEMBL document CHEMBL5104212, “Green synthesis of 3-methyl-4-(hetero)aryl methylene isoxazole-5(4H)-ones using WEOFPA/glycerol: evaluation of anticancer and electrochemical behaviour properties” (RSC Med Chem, 2022); call rule not given here

Legend:
[1] = test system: A549; assay: Anticancer activity against human A549 cells assessed as inhibition of cell growth incubated for 48 hrs by MTT assay; assay type: functional, cell-based; settings: A549, 48 h
How it was run: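 A549 cells were seeded in 96-well plates and held overnight at 37°C, 95% humidity, 5% CO₂. Compounds came from DMSO stock dilution series and were added at 100, 50, 25, 12.5, 6.25 and 3.125 μg/mL for 48 hrs. Wells were PBS-washed, given MTT for 4h at 37°C, and formazan was dissolved in DMSO. A570 was read, and survival was taken as mean test OD over mean negative-control OD ×100.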

[2] = Electrochemical behavior of the compound assessed as oxidation potential peak by measuring […] current in DMSO using Ag/AgCl reference electrode by cyclic voltammetry; assay type: physicochemical
[3] = Electrochemical behavior of the compound assessed as reduction potential peak by measuring […] current in DMSO using Ag/AgCl reference electrode by cyclic voltammetry; assay type: physicochemical

Compound | IC50 [1] [µM] | Activity [2] | Activity [3]
COc1ccc(/C=C2/C(=O)ON=C2C)cc1OC | 59.2 | Active | Active
CC1=NOC(=O)/C1=C/c1c(O)ccc2ccccc12 | 22.8 | Active | Active
CC1=NOC(=O)/C1=C/c1ccc[nH]1 | 183 | Active | Active
CC1=NOC(=O)C1Cc1cccs1 (stereo not given) | 14.2 | Active | Active
CC1=NOC(=O)/C1=C/c1c(Cl)[nH]c2ccccc12 | 8.99 | Active | Active
CC1=NOC(=O)/C1=C/c1cn(-c2ccccc2)cc1-c1ccccc1 | 12.3 | Active | Active
CC1=NOC(=O)/C1=C/c1c[nH]c2ccccc12 | 107 | Active | Active
CC1=NOC(=O)/C1=C/c1c(-c2ccccc2)[nH]c2ccccc12 | 37.4 | Active | Active
COc1cccc2c1C(=O)c1c(O)c3c(c(O)c1C2=O)C[C@@](O)(C(=O)CO)C[C@@H]3O[C@H]1C[C@H](N)[C@H](O)[C@H](C)O1 [DOXORUBICIN] | 8.73 |  | 
